The source made the active and inactive calls. No cut-off for these calls is given here.
What was measured:
Type in all cases: functional, cell-based
[1] = target: T1, Glycine receptor subunit alpha-1 (Homo sapiens, UniProt P23415); experiment: Agonist activity at human recombinant alpha 1 GlyR expressed in HEK293 cells assessed as potentiation of glycine current by whole cell patch clamp assay
T1 sequence (P23415 whole entry): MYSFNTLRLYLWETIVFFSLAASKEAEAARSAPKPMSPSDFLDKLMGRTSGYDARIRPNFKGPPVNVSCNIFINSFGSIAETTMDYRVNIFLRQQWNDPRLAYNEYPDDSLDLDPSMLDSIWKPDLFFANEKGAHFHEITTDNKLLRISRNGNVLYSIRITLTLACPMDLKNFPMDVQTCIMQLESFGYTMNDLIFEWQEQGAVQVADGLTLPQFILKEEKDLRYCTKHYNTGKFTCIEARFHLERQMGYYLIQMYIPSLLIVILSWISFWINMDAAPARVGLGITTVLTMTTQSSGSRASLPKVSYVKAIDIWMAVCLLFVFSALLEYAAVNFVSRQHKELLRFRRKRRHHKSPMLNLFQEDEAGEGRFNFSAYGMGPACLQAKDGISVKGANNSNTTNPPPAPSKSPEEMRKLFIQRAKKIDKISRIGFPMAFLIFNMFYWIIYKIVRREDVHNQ

[2] = target: T2, Glycine receptor subunit alpha-3 (Homo sapiens, UniProt O75311); experiment: Agonist activity at human recombinant alpha 3 GlyR expressed in HEK293 cells assessed as potentiation of glycine current by whole cell patch clamp assay
T2 sequence (O75311 whole entry): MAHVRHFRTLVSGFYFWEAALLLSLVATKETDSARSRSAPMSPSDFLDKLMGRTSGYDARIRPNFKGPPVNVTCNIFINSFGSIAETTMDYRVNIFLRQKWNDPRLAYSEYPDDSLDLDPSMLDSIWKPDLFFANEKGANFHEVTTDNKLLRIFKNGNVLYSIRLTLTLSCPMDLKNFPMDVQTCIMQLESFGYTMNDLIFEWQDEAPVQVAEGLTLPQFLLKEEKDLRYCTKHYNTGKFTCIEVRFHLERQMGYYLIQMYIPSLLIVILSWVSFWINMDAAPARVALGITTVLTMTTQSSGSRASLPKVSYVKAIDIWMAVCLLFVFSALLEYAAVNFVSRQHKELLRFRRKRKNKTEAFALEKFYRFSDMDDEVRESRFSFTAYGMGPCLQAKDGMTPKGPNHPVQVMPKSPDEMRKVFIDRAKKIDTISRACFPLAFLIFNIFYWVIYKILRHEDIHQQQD

[3] = target: T1, Glycine receptor subunit alpha-1; experiment: (§1) Antagonist activity at human recombinant alpha 1 GlyR expressed in HEK293 cells assessed as inhibition of glycine current influx by whole cell patch clamp assay
[4] = target: T2, Glycine receptor subunit alpha-3; experiment: Antagonist activity at human recombinant alpha 3 GlyR expressed in HEK293 cells assessed as inhibition of glycine current influx by whole cell patch clamp assay
[5] = target: T3, Glycine receptor subunit alpha-1 (Homo sapiens) (UniProt P23415); experiment: as §1
T3 sequence (whole entry): T1 sequence (P23415 whole entry)

[6] = target: T4, Glycine receptor subunit alpha-2 (Homo sapiens) (UniProt P23416); experiment: Antagonist activity at human recombinant alpha 2 GlyR expressed in HEK293 cells assessed as inhibition of glycine current influx by whole cell patch clamp assay
T4 sequence (whole entry): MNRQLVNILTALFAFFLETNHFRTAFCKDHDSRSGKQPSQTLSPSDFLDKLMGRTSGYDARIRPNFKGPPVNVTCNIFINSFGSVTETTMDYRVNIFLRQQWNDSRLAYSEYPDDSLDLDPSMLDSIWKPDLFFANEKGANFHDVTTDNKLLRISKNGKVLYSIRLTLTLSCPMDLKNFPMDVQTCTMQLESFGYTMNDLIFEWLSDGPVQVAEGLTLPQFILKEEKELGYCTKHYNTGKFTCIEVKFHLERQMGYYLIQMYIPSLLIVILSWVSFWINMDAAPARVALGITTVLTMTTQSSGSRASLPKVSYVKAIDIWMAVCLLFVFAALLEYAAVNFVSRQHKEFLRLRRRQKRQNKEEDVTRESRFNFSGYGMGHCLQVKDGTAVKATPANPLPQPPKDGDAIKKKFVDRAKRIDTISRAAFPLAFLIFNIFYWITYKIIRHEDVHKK
Outline: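 HEK293 cells transiently expressing α2 GlyR, recorded by conventional whole-cell patch clamp. Current was activated with EC20 glycine (50 µM), and compound was applied at 10 µM together with glycine. Response is expressed as % of control glycine current, averaged from six cells.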

[7] = target: T3, Glycine receptor subunit alpha-1 (Homo sapiens); experiment: Antagonist activity at human recombinant alpha 1 GlyR expressed in HEK293 cells assessed as inhibition of glycine current influx up to 30 uM by whole cell patch clamp assay
[8] = target: T3, Glycine receptor subunit alpha-1 (Homo sapiens); experiment: Agonist activity at human recombinant alpha 1 GlyR expressed in HEK293 cells assessed as potentiation of glycine current at 100 uM by whole cell patch clamp assay relative to EC20 glycine maximum response
[9] = target: T3, Glycine receptor subunit alpha-1 (Homo sapiens); experiment: Agonist activity at human recombinant alpha 1 GlyR expressed in HEK293 cells assessed as potentiation of glycine current up to 100 uM by whole cell patch clamp assay
[10] = target: T3, Glycine receptor subunit alpha-1 (Homo sapiens); experiment: Agonist activity at human recombinant alpha 1 GlyR expressed in HEK293 cells assessed as potentiation of glycine current at 1 to 10 uM by whole cell patch clamp assay
[11] = target: T4, Glycine receptor subunit alpha-2 (Homo sapiens); experiment: Antagonist activity at human recombinant alpha 2 GlyR expressed in HEK293 cells assessed as inhibition of glycine current influx at 10 uM by whole cell patch clamp assay
[12] = target: T5, Glycine receptor subunit alpha-3 (Homo sapiens) (UniProt O75311); experiment: Agonist activity at human recombinant alpha 3 GlyR expressed in HEK293 cells assessed as potentiation of glycine current up to 100 uM by whole cell patch clamp assay
T5 sequence (whole entry): T2 sequence (O75311 whole entry)

[13] = target: T5, Glycine receptor subunit alpha-3 (Homo sapiens); experiment: Agonist activity at human recombinant alpha 3 GlyR expressed in HEK293 cells assessed as potentiation of glycine current at 100 uM by whole cell patch clamp assay relative to EC20 glycine maximum response

| Compound | EC50 ([1]; hek293) | EC50 [2] | IC50 [3] | IC50 ([4]; read-out: IC50) [µM] | IC50 ([4]; hek293) | other results |
| --- | --- | --- | --- | --- | --- | --- |
| CCOC(=O)C(O)(C[C@@H](C)CCC/C(C)=C/CC/C(C)=C/CCC1=CCN(CC(=O)O)C1=O)C(C)(O)C(=O)O (stereo partly specified) [IRCINIALACTAM D] | Not Active | Not Active | Not Active | 30 |  |  |
| CCCCCCC(C)(C)c1cc(O)c2c(c1)OC(C)(C)[C@@H]1CC=C(CO)C[C@@H]21 |  |  |  |  |  | Activity [5]: Active; Activity [6]: Active; Activity [7]: inactive |
| Cc1c(C(=O)c2cccc3ccccc23)c2cccc3c2n1[C@H](CN1CCOCC1)CO3 |  |  |  |  |  | Activity [5]: Active; Activity [6]: Active; Activity [7]: inactive |
| CC1=C(O)/C(=C/[C@@H](C)CCC/C(C)=C/CC/C(C)=C/CCC2=CCN(CC(=O)O)C2=O)OC1=O [IRCINIALACTAM A] |  | Not Active | Not Active | 30 |  | Activity [8]: 140%; Activity [9]: inactive |
| CC(C)(C)C1(O)CC[S+]([O-])CC1 (stereo unspecified) |  |  |  |  |  | Activity [10]: 135% |
| C/C(=C\CCC1=CCN(CC(=O)O)C1=O)CC/C=C(\C)CCC[C@H](C)CC(=O)O [IRCINIALACTAM C] | Not Active | Not Active | Not Active | 30 |  |  |
| CC1=C(O)/C(=C/[C@@H](C)CCC/C(C)=C/CCC(C)(O)CCCc2ccoc2)OC1=O (stereo partly specified) |  | Not Active | Not Active | 7 |  | EC50 ([1]; read-out: EC50): 1.2 µM; Activity [8]: 215%; inhibition [11]: 87%; Activity [7]: Active |
| CC1=C(O)/C(=C/[C@@H](C)CCC/C(C)=C\CC/C(C)=C/CCc2ccoc2)OC1=O | Not Active | Not Active | Not Active |  | Not Active |  |
| CC1=C(O)/C(=C/C(C)/C=C/C=C(\C)CCCc2coc(Cc3ccoc3)c2)OC1=O (stereo unspecified) [COMETIN A] | Not Active | Not Active | Not Active |  | Not Active |  |
| CCCCCCC(C)(C)c1cc(OC)c([C@H]2C=C(CO)[C@@H]3C[C@H]2C3(C)C)c(OC)c1 |  |  |  |  |  | Activity [5]: Active; Activity [6]: Active; Activity [7]: inactive |
| C/C(=C\CCC1=CCN(CC(=O)O)C1=O)CC/C=C(\C)CCC[C@@H](C)CC(=O)O | Not Active | Not Active | Not Active | 30 |  |  |
| CC1=C(O)/C(=C/[C@@H](C)CCC/C(C)=C/CC/C(C)=C/CCc2ccoc2)OC1=O | Not Active | Not Active | Not Active |  | Not Active |  |
| CC1=C(O)/C(=C/[C@@H](C)CCC/C(C)=C/CCC(C)(O)CCCC2=CCN(CC(=O)O)C2=O)OC1=O (stereo partly specified) [8-HYDROXYIRCINIALACTAM A] |  | Not Active | Not Active |  | Not Active | Activity [8]: 217%; Activity [9]: inactive |
| CC1=C(O)/C(=C/C(C)/C=C/C=C(\C)CCCC(C)CCCc2ccoc2)OC1=O (stereo unspecified) | Not Active | Not Active | Not Active |  | Not Active |  |
| CC1=C(O)/C(=C/[C@@H](C)CCC/C(C)=C/CCC(C)(O)CCCC2=CC(=O)N(CC(=O)O)C2)OC1=O (stereo partly specified) [8-HYDROXYIRCINIALACTAM B] |  |  | Not Active |  | Not Active | EC50 ([1]; read-out: EC50): 0.5 µM; Activity [8]: 330%; Activity [12]: inactive; Activity [13]: 183% |
